Published values gathered from unrelated publications.
Each line is one published result; the experiments were not run side by side.
Target: Serine/threonine-protein kinase OSR1 (OXSR1, Homo sapiens, UniProt O95747)

Compound	read-out	method	tested at	remaining binding [%]
CNC(=O)[C@@H]1CC[C@@H](n2c(-c3ccc4cnccc4c3)nc3ccc(C(=O)NCc4cccc(C(N)=O)c4)cc32)C1	binding	competition with immobilised ligand	1 µM	100
C=CC(=O)N1CCC(C(=O)NCC(=O)N2CCN(c3nc(-c4cnc(N)nc4C(F)F)nc(N4CCOCC4)n3)CC2)CC1	binding	competition with immobilised ligand	1 µM	100
O=C(Nc1c[nH]nc1C(=O)NC1CCNCC1)c1cc(F)cc(F)c1	binding	competition with immobilised ligand	1 µM	100
F[C@@H]1CCN(c2nccc(-c3cnn4ncccc34)n2)C1	binding		1 µM	100
O=C(O)[C@@H]1[C@@H](Cn2nnc3ccccc3c2=O)CC[C@H]1C(=O)c1ccc(OCCC2CCOCC2)cc1	cell-free assay	competition with immobilised ligand	1 µM	100
C[C@H]1CCN(c2nccc(-c3cnn4ncccc34)n2)C1	binding		1 µM	76
CS(=O)(=O)N1CCCC(NC(=O)[C@H](CCC2CCCCC2)NC(=O)c2ccc(CNc3ncnc4c3nnn4-c3ccccc3)cc2)C1 (stereo partly shown)	cell-free assay	competition with immobilised ligand	0.1 µM	100
CC1CCCN1c1nccc(-c2cnn3ncccc23)n1 (stereo not shown)	binding		1 µM	100
c1cncc(-c2cccc(Nc3nccc(NC4CCCCC4)n3)c2)c1	binding	competition with immobilised ligand	10 µM	100
N[C@H]1CCN(c2nccc(-c3cnn4ncccc34)n2)C1	binding		1 µM	86
O=C(NCCCN1CCOCC1)c1ccc(Nc2nccc(-c3cc4ccccc4s3)n2)cc1	binding	competition with immobilised ligand	1 µM	77
CN(C)c1nccc(-c2cnn3ncccc23)n1	binding		1 µM	100
O=C(NCCCN1CCOCC1)c1ccc(Nc2ncc(Cl)c(-c3ccc(Cl)s3)n2)cc1	binding	competition with immobilised ligand	1 µM	79
c1cnn2ncc(-c3ccnc(N4CCC45COC5)n3)c2c1	binding		1 µM	62
Cc1cc(C)c(-n2ccn3nc(-c4cccnc4)cc23)cc1NC(=O)c1cc(C#N)cc(S(F)(F)(F)(F)F)c1	cell-free assay	competition with immobilised ligand	0.1 µM	87
COc1cnc(Nc2cccc(S(N)(=O)=O)c2)nc1N1CCN(c2ccccc2)CC1	binding	competition with immobilised ligand	1 µM	90
CNC(=O)c1ccc(Nc2ncc(C(F)(F)F)c(NCc3nccnc3N(C)S(C)(=O)=O)n2)cc1	cell-free assay	competition with immobilised ligand	0.1 µM	100
O=C(c1ccc(Nc2nccc(-c3cc4ccccc4s3)n2)cc1)N1CCC(N2CCCC2)CC1	binding	competition with immobilised ligand	1 µM	100
O=C(N[C@H]1CCCCC/C=C\C2C[C@@]2(C(=O)O)NC(=O)[C@@H]2C[C@@H](Oc3ccncc3)CN2C1=O)OC1CCCC1 (stereo partly shown)	binding	competition with immobilised ligand	1 µM	75
Cc1cnn2ncc(-c3ccnc(N(C)C)n3)c2c1	binding		1 µM	84
O=C(Nc1cccnn1)N1CCC(=Cc2cccc(Oc3ccc(C(F)(F)F)cn3)c2)CC1	cell-free assay	competition with immobilised ligand	1 µM	100
C[C@@H](c1ccc(-n2cnc3c(N)ncnc32)cc1)N1CCc2nn(C)c(Cc3ccccc3)c2C1=O	binding	competition with immobilised ligand	0.1 µM	72
